# Measured values reported in ChEMBL document CHEMBL3992563, “Piperazines as nootropic agents: New derivatives of the potent cognition-enhancer DM235 carrying hydrophilic substituents” (Bioorg Med Chem, 2017).
# Assays:
# Mus musculus [1] = experiment: Cognition enhancing effect in ip dosed mouse assessed as reversal of scopolamine-induced amnesia treated 20 mins prior to training session followed by scopolamine challenge immediately after training session by passive avoidance test; type: functional; conditions: read-out: MED
# Mus musculus [2] = experiment: Cognition enhancing effect in […] mouse assessed as reversal of scopolamine-induced amnesia by measuring difference between training session and retention session time at MED treated 20 mins prior to training session followed by scopolamine challenge immediately after training session by passive avoidance test
# [3] = Half life in Sprague-Dawley rat plasma at 1 uM by LC-MS/MS analysis; type: ADME, cell-free
# How it was run: (§1)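 Analyte at 1 µM final in PBS or in plasma from male Sprague-Dawley rats (plasma stored at −80 °C), incubated at 37 °C. Sampled in triplicate at 0, 30, 60 and 120 min, then internal standard added. Quantified by ESI-positive LC-MS/MS in MRM mode (C18 column, formic acid/acetonitrile gradient) against calibration from 0–1.00 µM. Enalapril checked plasma hydrolytic activity; t1/2 extrapolated from concentration-time curves.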
# [4] = Half life in PBS at 1 uM by LC-MS/MS analysis; type: physicochemical; how it was run: as §1
# Mus musculus [5] = experiment: (§2) Cognition enhancing effect in sc dosed CD-1 albino mouse assessed as reversal of scopolamine-induced amnesia treated 20 mins prior to training session followed by scopolamine challenge immediately after training session by passive avoidance test; type: functional; conditions: CD-1, sc, read-out: MED
# How it was run: (§3)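 Mouse passive-avoidance test using a modified Jarvik–Kopp protocol. Drug in saline with 10% DMSO, given s.c. 20 min before training in a 1:10 dilution series up to 10 mg/kg. Scopolamine 1.5 mg/kg i.p. given right after the punishment/training session. Saline controls got an extra saline injection. Each value is the mean of 12–14 mice; the read-out is minimal effective dose.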
# Mus musculus [6] = experiment: Toxicity in sc dosed CD-1 albino mouse assessed as gross behavior abnormality at cognition enhancing MED; type: organism-based; conditions: in vivo
# Mus musculus [7] = experiment: Toxicity in sc dosed CD-1 albino mouse assessed as effect on motor co-ordination at cognition enhancing MED by rota rod test; type: organism-based; conditions: in vivo
# Mus musculus [8] = experiment: Toxicity in sc dosed CD-1 albino mouse assessed as effect on spontaneous motility at cognition enhancing MED by hole-board test; type: organism-based; conditions: in vivo
# Mus musculus [9] = experiment: Potency index, ratio of piracetam MED to compound MED for cognition enhancing effect in sc dosed CD-1 albino mouse; type: functional
# Mus musculus [10] = experiment: as §2, with “amnesia by measuring difference between training session and retention session time at MED” for “amnesia”; type: functional; how it was run: as §3
# [11] = Stability in Sprague-Dawley rat plasma assessed as parent compound remaining at 1 uM after 60 mins by LC-MS/MS analysis; type: ADME, cell-free; conditions: read-out: Stability; how it was run: as §1
# Plasma [12] = experiment: Drug level in Sprague-Dawley rat plasma treated with (4-Acetyl-1-(4-fluorophenylsulfonyl)piperazin-2-yl)methyl acetate at 1 uM after 60 mins by LC-MS/MS analysis; type: ADME, cell-free; conditions: 1 h; how it was run: as §1
# [13] = Stability in Sprague-Dawley rat plasma assessed as parent compound remaining at 1 uM after 2 hrs by LC-MS/MS analysis; type: ADME, cell-free; conditions: read-out: Stability; how it was run: as §1
# Plasma [14] = experiment: Drug metabolism in Sprague-Dawley rat plasma assessed as 1-(4-(4-Fluorophenylsulfonyl)-2-(hydroxymethyl)piperazin-1-yl)ethanone formation at 1 uM after 60 mins by LC-MS/MS analysis; type: ADME, cell-free; conditions: 1 h; how it was run: as §1
# Plasma [15] = experiment: Drug level in Sprague-Dawley rat plasma treated with (4-Benzoyl-1-propionylpiperazin-2-yl)methyl acetate at 1 uM after 60 mins by LC-MS/MS analysis; type: ADME, cell-free; conditions: 1 h; how it was run: as §1
# Plasma [16] = experiment: Drug metabolism in Sprague-Dawley rat plasma assessed as 1-(4-Benzoyl-3-(hydroxymethyl)piperazin-1-yl)propan-1-one formation at 1 uM after 60 mins by LC-MS/MS analysis; type: ADME, cell-free; conditions: 1 h; how it was run: as §1
# Plasma [17] = experiment: Drug metabolism in Sprague-Dawley rat plasma assessed as 1-(4-(4-Fluorophenylsulfonyl)-3-(hydroxymethyl)piperazin-1-yl)ethanone formation at 1 uM after 60 mins by LC-MS/MS analysis; type: ADME, cell-free; conditions: 1 h; how it was run: as §1
# Plasma [18] = experiment: Drug level in Sprague-Dawley rat plasma treated with (1-Acetyl-4-(4-fluorophenylsulfonyl)piperazin-2-yl)methyl acetate at 1 uM after 60 mins by LC-MS/MS analysis; type: ADME, cell-free; conditions: 1 h; how it was run: as §1
# Plasma [19] = experiment: Drug level in Sprague-Dawley rat plasma treated with (1-Benzoyl-4-propionylpiperazin-2-yl)methyl acetate at 1 uM after 60 mins by LC-MS/MS analysis; type: ADME, cell-free; conditions: 1 h; how it was run: as §1
# Plasma [20] = experiment: Drug metabolism in Sprague-Dawley rat plasma assessed as 1-(4-Benzoyl-2-(hydroxymethyl)piperazin-1-yl)propan-1-one formation at 1 uM after 60 mins by LC-MS/MS analysis; type: ADME, cell-free; conditions: 1 h; how it was run: as §1
SMILES,minimal effective dose (Mus musculus [1]),half-life at 1 µM [3],half-life at 1 µM [4],minimal effective dose (Mus musculus [5]),Activity (Mus musculus [6]),Activity (Mus musculus [7]),Activity (Mus musculus [8]),Ratio (Mus musculus [9]),Time (Mus musculus [10]),further results
CC(=O)N1CCN(S(=O)(=O)c2ccc(F)cc2)C(C)C1 (stereo not given),0.1 mg/kg,,,,,,,,,Time (Mus musculus [2]): 82.6 s
CC(=O)N1CCN(S(=O)(=O)c2ccc(F)cc2)CC1C (stereo not given),1 mg/kg,,,,,,,,,Time (Mus musculus [2]): 83.9 s
CCC(=O)N1CCN(C(=O)c2ccccc2)C(C)C1 (stereo not given),0.1 mg/kg,,,,,,,,,Time (Mus musculus [2]): 60.2 s
CCC(=O)N1CCN(C(=O)c2ccccc2)CC1C (stereo not given),> 10 mg/kg,,,,,,,,,
CC(=O)N1CCN(S(=O)(=O)c2ccc(F)cc2)CC1,0.01 mg/kg,≥ 4 h,≥ 4 h,,,,,,,
COCC1CN(S(=O)(=O)c2ccc(F)cc2)CCN1C(C)=O (stereo not given),,≥ 4 h,≥ 4 h,> 10 mg/kg,Non-Toxic,Non-Toxic,Non-Toxic,,,
CCC(=O)N1CCN(C(=O)c2ccccc2)C(COC)C1 (stereo not given),,≥ 4 h,≥ 4 h,1 mg/kg,Non-Toxic,Non-Toxic,Non-Toxic,3 - 300,73.4 s,
CCC(=O)N1CCN(C(=O)c2ccccc2)[C@H](CO)C1,,,,1 mg/kg,,,,,58.8 s,
CCOC(=O)C1CN(S(=O)(=O)c2ccc(F)cc2)CCN1C(C)=O (stereo not given),,0.617 h,≥ 4 h,1 mg/kg,Non-Toxic,Non-Toxic,Non-Toxic,3 - 300,50.1 s,"remaining at 1 h, 1 µM [11]: < 50%"
CCC(=O)N1CCN(C(=O)c2ccccc2)CC1COC (stereo not given),,≥ 4 h,≥ 4 h,10 mg/kg,Non-Toxic,Non-Toxic,Non-Toxic,3 - 300,79.7 s,
CC(=O)N1CCN(S(=O)(=O)c2ccc(F)cc2)C(CO)C1 (stereo not given),,≥ 4 h,≥ 4 h,1 mg/kg,Non-Toxic,Non-Toxic,Non-Toxic,3 - 300,66.2 s,Drug metabolism (Plasma [12]): Metabolite_Detected
CC(=O)OCC1CN(S(=O)(=O)c2ccc(F)cc2)CCN1C(C)=O (stereo not given),,0.5 h,≥ 4 h,> 10 mg/kg,Non-Toxic,Non-Toxic,Non-Toxic,,,"remaining at 2 h, 1 µM [13]: ≤ 10%; Drug metabolism (Plasma [14]): Metabolite_Detected"
CC(=O)OC[C@H]1CN(C(C)=O)CCN1S(=O)(=O)c1ccc(F)cc1,,,,1 mg/kg,,,,,70.6 s,
CCC(=O)N1CCN(C(=O)c2ccccc2)CC1CO (stereo not given),,≥ 4 h,≥ 4 h,10 mg/kg,Non-Toxic,Non-Toxic,Non-Toxic,3 - 300,72.7 s,Drug metabolism (Plasma [15]): Metabolite_Detected
COCC1CN(C(C)=O)CCN1S(=O)(=O)c1ccc(F)cc1 (stereo not given),,≥ 4 h,≥ 4 h,1 mg/kg,Non-Toxic,Non-Toxic,Non-Toxic,3 - 300,76.5 s,
CCOC(=O)C1CN(C(=O)CC)CCN1C(=O)c1ccccc1 (stereo not given),,0.433 h,≥ 4 h,1 mg/kg,Non-Toxic,Non-Toxic,Non-Toxic,3 - 300,56.6 s,"remaining at 1 h, 1 µM [11]: < 50%"
CCOC(=O)C1CN(C(=O)c2ccccc2)CCN1C(=O)CC (stereo not given),,0.2 h,≥ 4 h,1 mg/kg,Non-Toxic,Non-Toxic,Non-Toxic,3 - 300,51.1 s,"remaining at 1 h, 1 µM [11]: < 50%"
CCC(=O)N1CCN(C(=O)c2ccccc2)[C@@H](CO)C1,,,,1 mg/kg,,,,,55 s,
CCC(=O)N1CCN(C(=O)c2ccccc2)C(COC(C)=O)C1 (stereo not given),,1.67 h,≥ 4 h,> 10 mg/kg,Non-Toxic,Non-Toxic,Non-Toxic,,,"remaining at 2 h, 1 µM [13]: 50%; Drug metabolism (Plasma [16]): Metabolite_Detected"
CC(=O)OCC1CN(C(C)=O)CCN1S(=O)(=O)c1ccc(F)cc1 (stereo not given),,0.483 h,≥ 4 h,0.1 mg/kg,Non-Toxic,Non-Toxic,Non-Toxic,3 - 300,56.8 s,"remaining at 2 h, 1 µM [13]: ≤ 10%; Drug metabolism (Plasma [17]): Metabolite_Detected"
CC(=O)N1CCN(S(=O)(=O)c2ccc(F)cc2)CC1CO (stereo not given),,≥ 4 h,≥ 4 h,10 mg/kg,Non-Toxic,Non-Toxic,Non-Toxic,3 - 300,48 s,Drug metabolism (Plasma [18]): Metabolite_Detected
CC(=O)OC[C@@H]1CN(C(C)=O)CCN1S(=O)(=O)c1ccc(F)cc1,,,,1 mg/kg,,,,,64.5 s,
CCC(=O)N1CCN(C(=O)c2ccccc2)C(CO)C1 (stereo not given),,≥ 4 h,≥ 4 h,0.1 mg/kg,Non-Toxic,Non-Toxic,Non-Toxic,3 - 300,52.6 s,Drug metabolism (Plasma [19]): Metabolite_Detected
CCC(=O)N1CCN(C(=O)c2ccccc2)CC1COC(C)=O (stereo not given),,2.57 h,≥ 4 h,1 mg/kg,Non-Toxic,Non-Toxic,Non-Toxic,3 - 300,62.2 s,"remaining at 2 h, 1 µM [13]: 60%; Drug metabolism (Plasma [20]): Metabolite_Detected"
CCOC(=O)C1CN(C(C)=O)CCN1S(=O)(=O)c1ccc(F)cc1 (stereo not given),,0.35 h,≥ 4 h,0.1 mg/kg,Non-Toxic,Non-Toxic,Non-Toxic,3 - 300,55.7 s,"remaining at 1 h, 1 µM [11]: < 50%"
CCOC(=O)[C@H](CCc1ccccc1)N[C@@H](C)C(=O)N1CCC[C@H]1C(=O)O [ENALAPRIL],,1.57 h,≥ 4 h,,,,,,,
NC(=O)CN1CCCC1=O [PIRACETAM],30 mg/kg,,,,,,,,,Time (Mus musculus [2]): 82.4 s
CC(=O)NC1CCN(S(=O)(=O)c2ccc(F)cc2)CC1 [SAPUNIFIRAM],0.01 mg/kg,,,,,,,,,
CCC(=O)N1CCN(C(=O)c2ccccc2)CC1 [SUNIFIRAM],0.001 mg/kg,≥ 4 h,≥ 4 h,,,,,,,
O=C1CCC2CN(S(=O)(=O)c3ccc(F)cc3)CCN12 (stereo not given) [UNIFIRAM],0.001 mg/kg,,,,,,,,,
